Experimental data: ChEMBL document CHEMBL4819061, “New bioactive 5-arylcarboximidamidopyrazolo[3,4-c]pyridines: Synthesis, cytotoxic activity, mechanistic investigation and structure-activity relationships” (Eur J Med Chem, 2021)

What was measured:
Format in all cases: functional, cell-based
[1] = system: MDA-MB-231; assay: Cytotoxicity against human MDA-MB-231 cells assessed as reduction in cell viability incubated for 72 hrs by MTT assay; conditions: MDA-MB-231, 72 h
How it was run: (§1)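 Cancer lines (MDA-MB-231, HT-1080, PC-3) were grown in DMEM with 10% FBS and penicillin/streptomycin at 37 °C in 5% CO₂. About 5000 cells/well adhered overnight, then serial compound dilutions were added for 72 h, with matching DMSO dilutions (0.5–0.0008% v/v) as controls. MTT (1 mg/ml final, serum-free phenol-red-free DMEM) ran 4 h, was solubilised in 2-propanol, and OD read at 550 nm (ref 690). IC50 is the concentration halving OD versus untreated, mean of three independent experiments.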

[2] = system: HT-1080; assay: Cytotoxicity against human HT-1080 cells assessed as reduction in cell viability incubated for 72 hrs by MTT assay; conditions: HT-1080, 72 h; how it was run: as §1
[3] = system: PC-3; assay: Cytotoxicity against human PC-3 cells assessed as reduction in cell viability incubated for 72 hrs by MTT assay; conditions: PC-3, 72 h; how it was run: as §1

| Structure (SMILES) | IC50 [1] | IC50 [2] | IC50 [3] |
| --- | --- | --- | --- |
| Cn1cc2cc(C(=N)Nc3cccc(C(F)(F)F)c3)ncc2n1 | > 50 µM | – | – |
| COc1cc(Nc2nc(C(=N)Nc3cccc(C(F)(F)F)c3)cc3c(-c4ccccc4)n[nH]c23)cc(OC)c1OC | 7.6 µM | 6.7 µM | 13.9 µM |
| CN1CCN(c2ccc(NC(=N)c3cc4c(-c5ccccc5)n[nH]c4cn3)cc2)CC1 | 15.9 µM | 11.4 µM | 17.1 µM |
| COc1ccc(Cn2ncc3cc(C(=N)Nc4ccc(N5CCN(C)CC5)cc4)ncc32)cc1 | 5.7 µM | 5.3 µM | 6.1 µM |
| COc1cc(Nc2nc(C(=N)Nc3ccc(N4CCN(C)CC4)cc3)cc3c(-c4ccccc4)n[nH]c23)cc(OC)c1OC | 4.6 µM | 3.4 µM | 4.3 µM |
| N=C(Nc1ccccc1)c1cc2cn[nH]c2cn1 | > 50 µM | – | – |
| CN1CCN(c2ccc(NC(=N)c3cc4cn[nH]c4cn3)cc2)CC1 | 47.5 µM | 31.3 µM | 45.4 µM |
| COc1ccc(Cn2nc(-c3ccccc3)c3cc(C(=N)Nc4ccccc4)nc(N4CCOCC4)c32)cc1 | 21.2 µM | 6.2 µM | 16.4 µM |
| COc1ccc(Cn2nc(-c3ccccc3)c3cc(C(=N)Nc4cccc(C(F)(F)F)c4)ncc32)cc1 | > 50 µM | 46.7 µM | > 50 µM |
| CN1CCN(c2ccc(NC(=N)c3cc4cn(C)nc4cn3)cc2)CC1 | 20.5 µM | 21 µM | 24.8 µM |
| N=C(Nc1ccccc1)c1cc2c(-c3ccccc3)n[nH]c2cn1 | 11 µM | 22 µM | 23 µM |
| COc1ccc(Cn2cc3cc(C(=N)Nc4ccc(N5CCN(C)CC5)cc4)ncc3n2)cc1 | 8 µM | 3.2 µM | 9.9 µM |
| CN1CCN(c2ccc(NC(=N)c3cc4c(-c5ccccc5)n[nH]c4c(N4CCOCC4)n3)cc2)CC1 | 3.9 µM | 5.6 µM | 8.3 µM |
| Cn1nc(-c2ccccc2)c2cc(C(=N)Nc3cccc(C(F)(F)F)c3)ncc21 | 21.4 µM | 17.8 µM | 20.9 µM |
| COc1ccc(Cn2ncc3cc(C(=N)Nc4cccc(C(F)(F)F)c4)ncc32)cc1 | 29.8 µM | 24.9 µM | 27.6 µM |
| COc1ccc(Cn2nc(-c3ccccc3)c3cc(C(=N)Nc4ccccc4)nc(Nc4cc(OC)c(OC)c(OC)c4)c32)cc1 | 42.1 µM | 11.1 µM | > 50 µM |
| COc1ccc(Cn2nc(-c3ccccc3)c3cc(C(=N)Nc4cccc(C(F)(F)F)c4)nc(N4CCOCC4)c32)cc1 | > 50 µM | – | – |
| COc1cc(Nc2nc(C(=N)Nc3ccccc3)cc3c(-c4ccccc4)n[nH]c23)cc(OC)c1OC | 4.5 µM | 3.9 µM | 5.8 µM |
| CN1CCN(c2ccc(NC(=N)c3cc4cnn(C)c4cn3)cc2)CC1 | 30.2 µM | 24 µM | 32.3 µM |
| COc1ccc(Cn2cc3cc(C(=N)Nc4cccc(C(F)(F)F)c4)ncc3n2)cc1 | 15.5 µM | 13 µM | 12.8 µM |
| COc1ccc(Cn2nc(-c3ccccc3)c3cc(C(=N)Nc4cccc(C(F)(F)F)c4)nc(NC4CCCCC4)c32)cc1 | > 50 µM | – | – |
| COc1ccc(Cn2nc(-c3ccccc3)c3cc(C(=N)Nc4cccc(C(F)(F)F)c4)nc(Nc4cc(OC)c(OC)c(OC)c4)c32)cc1 | > 50 µM | – | – |
| Cn1nc(-c2ccccc2)c2cc(C(=N)Nc3ccccc3)ncc21 | 11.1 µM | 17.4 µM | 17.3 µM |
| N=C(Nc1cccc(C(F)(F)F)c1)c1cc2c(-c3ccccc3)n[nH]c2cn1 | 22.3 µM | 24.6 µM | 19.9 µM |
| COc1ccc(Cn2ncc3cc(C(=N)Nc4ccccc4)ncc32)cc1 | 34.7 µM | 25.7 µM | 36 µM |
| Cn1ncc2cc(C(=N)Nc3cccc(C(F)(F)F)c3)ncc21 | > 50 µM | 33.8 µM | > 50 µM |
| Cn1cc2cc(C(=N)Nc3ccccc3)ncc2n1 | > 50 µM | – | – |
| Cn1ncc2cc(C(=N)Nc3ccccc3)ncc21 | > 50 µM | – | – |
